What was measured:
[1] = system: choroidal neovascularization
recombinant FECH [2] = biological target: T1, recombinant FECH (Homo sapiens, UniProt P22830); assay: FECH enzymatic activity assay; assay type: biochemical; conditions: for inhibitory activity against recombinant FECH: qualitative
T1 sequence (P22830 55-423): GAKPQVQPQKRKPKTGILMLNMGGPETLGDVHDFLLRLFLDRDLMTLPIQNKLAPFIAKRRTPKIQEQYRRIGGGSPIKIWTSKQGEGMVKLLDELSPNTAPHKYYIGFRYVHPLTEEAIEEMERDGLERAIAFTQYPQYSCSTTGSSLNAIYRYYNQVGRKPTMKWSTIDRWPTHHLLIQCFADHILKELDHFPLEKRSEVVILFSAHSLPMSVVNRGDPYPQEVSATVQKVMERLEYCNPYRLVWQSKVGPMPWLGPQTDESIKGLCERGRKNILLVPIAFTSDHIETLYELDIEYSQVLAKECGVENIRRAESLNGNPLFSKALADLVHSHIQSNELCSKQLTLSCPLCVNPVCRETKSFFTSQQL

[3] = system: FECH activity in HRECs (PPIX accumulation); assay: Protoporphyrin IX buildup assay; assay type: cell-based, human; conditions: highest dose, co-treated with 5-ALA, 3 hour treatment, vs. DMSO
recombinant FECH [4] = biological target: T1, recombinant FECH; assay: 4e-FECH enzyme kinetic analysis; assay type: biochemical; conditions: vs. substrate mesoporphyrin IX; Vmax consistent, KM increased
HRECs [5] = assay: In vitro apoptosis assays; assay type: cell-based, human; conditions: 16 hour treatment, 10, 30 and 100 μM
Method in brief: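 HRECs on coated chamber slides, 70% confluent, were treated 16 h with vehicle, test compound (10, 30, 100 μM), or positive controls (1 μM staurosporine for caspase, 10 μM DNase I for TUNEL). After 4% PFA fixation: Triton permeabilisation, anti-cleaved caspase-3 (1:200, overnight, 4°C), fluorescent secondary and Hoechst; or a Click-iT TUNEL kit. Stained cells were counted as % of nuclei in three 40x fields. Three biological repeats.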

[6] = system: iCEC2 choroidal endothelial cells; assay: iCEC2 proliferation assay; assay type: cell-based, human; conditions: 48 hour treatment
ARPE19 cells [7] = assay: ARPE19 proliferation assay; assay type: cell-based, human; conditions: 48 hour treatment
HRECs [8] = assay: Scratch wound migration assay; assay type: cell-based, human; conditions: 8 hour treatment, dose dependent
Method in brief: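 HRECs were grown to confluence in 96-well plates at 37°C, scratched down the well centre with a pipette tip, and treated with test compound. Brightfield images were taken at 8 h. Cells migrating into the scratch were counted manually in six images per treatment and normalised to DMSO. Replicate runs were live-imaged. n=4 technical.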

HRECs [9] = assay: Matrigel-based tube formation assay; assay type: cell-based, human; conditions: 8 hour treatment, qualitative
Method in brief: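 Matrigel was solidified 20 min at 37°C. HRECs were added at 15,000/well in EGM-2 and dosed with test compound in DMSO. Tubes were watched by brightfield every 2 h and imaged at 8 h. Total tubule length from six images per treatment was normalised to DMSO controls. n=6 technical.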

[10] = biological target: dopamine D2 receptor DRD2S (Homo sapiens, UniProt P14416); assay: SafetyScan off-target analysis, DRD2S; assay type: cell-based
dopamine D2 receptor DRD2S, sequence (P14416 1-414 isoform P14416-2): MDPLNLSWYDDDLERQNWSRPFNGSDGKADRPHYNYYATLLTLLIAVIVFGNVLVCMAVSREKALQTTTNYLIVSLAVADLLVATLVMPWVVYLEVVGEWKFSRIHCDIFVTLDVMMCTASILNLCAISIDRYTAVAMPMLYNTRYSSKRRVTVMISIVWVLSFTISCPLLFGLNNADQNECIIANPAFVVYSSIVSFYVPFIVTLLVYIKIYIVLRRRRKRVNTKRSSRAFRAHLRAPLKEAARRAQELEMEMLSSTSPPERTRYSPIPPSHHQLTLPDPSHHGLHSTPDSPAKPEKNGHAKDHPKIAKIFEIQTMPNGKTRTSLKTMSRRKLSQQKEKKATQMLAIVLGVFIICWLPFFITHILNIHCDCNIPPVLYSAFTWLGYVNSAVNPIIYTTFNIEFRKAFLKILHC

[11] = system: Human Retinal Endothelial Cell (HREC); assay: HREC proliferation assay; assay type: cell-based; conditions: 48 hour treatment, qualitative
PPIX and heme in HRECs = assay: Porphyrin and heme analysis; assay type: cell-based, human; conditions: 30 μM 4e ± 1 mM 5-ALA
Method in brief: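 HRECs were grown to 80% confluence and serum-starved overnight. Cells received DMSO or 30 μM test compound for 1 h, then 1 mM 5-ALA or water for a further 2 h. They were pelleted in cold PBS and frozen. Heme and porphyrins were quantified by a core facility following its posted protocols. n=3.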

[12] = system: COXIV subunit I expression in HRECs; assay: Immunoblot for hemoprotein COXIV subunit I; assay type: cell-based, human; conditions: 16 hours, dose dependent (10, 30 or 100 μM)
Method in brief: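 HRECs were treated 16 h with test compound (10, 30 or 100 μM), a reference FECH inhibitor (10 μM) or DMSO. Arms were: 6 h pretreatment with 100 μM succinylacetone or water, or after treatment, medium replaced by EBM-2 with 0.2% serum and 10 μM hemin. Lysate protein (40 μg) was run on 12% SDS-PAGE and PVDF, probed with anti-COX4I1 (1:1000) and β-actin (1:2000). n=3 biological.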

HRECs [13] = conditions: ref Basavarajappa et al., 2017; cited from earlier work
ARPE19 cells [14] = conditions: ref Basavarajappa et al., 2017; cited from earlier work
[15] = system: Human Retinal Endothelial Cell (HREC); conditions: HRECs; ref Basavarajappa et al., 2017; cited from earlier work
HRECs [16] = conditions: ref Basavarajappa et al., 2017; cited from earlier work; remark: listed apart in the source
[17] = recombinant FECH activity assay

Compound: CC(C)(C)c1ccc(-c2nc3[nH]c(CNc4ccc5ccccc5n4)cc(=O)n3n2)cc1 [4e, 2-(4-(tert-Butyl)phenyl)-5-((quinolin-2-ylamino)methyl)-[1,2,4]triazolo[1,5-a]pyrimidin-7(4H)-one]
- ocular toxicity (fundus images, OCT) ([1]; day 0, 7 and 14 after laser, intravitreal): no obvious signs of toxicity
- decrease in lesion volume (agglutinin and GS-IB4 signal, choroidal flat mounts) ([1]; day 14, both tested doses (50 and 100 μM intravitreal)): > 50%
- OCT lesion volume relative to control ([1]; day 14, final intravitreal concentrations of 50 μM as well as 100 μM): significantly reduced
- leakage on fluorescein angiography (FA) ([1]; day 14, qualitative): smaller
- inhibitory activity against recombinant FECH (recombinant FECH [2]): showed inhibitory activity
- IC50 value (range in words) (recombinant FECH [2]; [17]): high nanomolar range
- PPIX accumulation in HRECs [3]: statistically significant PPIX accumulation
- mode of inhibition (recombinant FECH [4]): competitive inhibition
- apoptosis in HRECs (cleaved caspase-3, TUNEL) (HRECs [5]): did not lead to apoptosis
- proliferation of iCEC2 cells [6]: more potent than NMPP
- antiproliferative effect on ARPE19 cells (ARPE19 cells [7]): did not have a substantial antiproliferative effect
- HREC migration (HRECs [8]): blocked the migration ability
- HREC tube formation (HRECs [9]): blocked tube formation of HRECs
- EC50 [10]: 98 µM
- HREC proliferation (antiproliferative effect) [11]: anti-proliferative
- PPIX level in HRECs (PPIX and heme in HRECs): buildup of FECH substrate PPIX
- heme level in HRECs (PPIX and heme in HRECs): decrease in heme
- COXIV subunit I levels in HRECs [12]: decreased COXIV levels

Compound: CCCc1cc(=O)n2nc(CNc3ccc(C)cc3)nc2[nH]1 [5c, 5-Propyl-2-((p-tolylamino)methyl)-[1,2,4]triazolo[1,5-a]pyrimidin-7(4H)-one]
- IC50 value (range in words) (recombinant FECH [2]; [17]): high nanomolar range
- HREC tube formation (HRECs [9]): blocked tube formation of HRECs
- HREC proliferation (antiproliferative effect) [11]: anti-proliferative

Compound: CCCc1cc(=O)n2nc(CNc3ccc(Cl)cc3)nc2[nH]1 [5f, 2-(((4-Chlorophenyl)amino)methyl)-5-propyl-[1,2,4]triazolo[1,5-a]pyrimidin-7(4H)-one]
- inhibitory activity against recombinant FECH (recombinant FECH [2]): potent FECH inhibitors

Compound: CCCc1cc(=O)n2nc(CNc3ccc(F)c(Cl)c3)nc2[nH]1 [5i, 2-(((3-Chloro-4-fluorophenyl)amino)methyl)-5-propyl-[1,2,4]triazolo[1,5-a]pyrimidin-7(4H)-one]
- inhibitory activity against recombinant FECH (recombinant FECH [2]): strongest inhibitory activity
- HREC proliferation (antiproliferative effect) [11]: did not affect HREC proliferation

Compound: CCCc1cc(=O)n2nc(CNc3ccc(F)c(F)c3)nc2[nH]1 [5k, 2-(((3,4-Difluorophenyl)amino)methyl)-5-propyl-[1,2,4]triazolo[1,5-a]pyrimidin-7(4H)-one]
- inhibitory activity against recombinant FECH (recombinant FECH [2]): strongest inhibitory activity
- HREC proliferation (antiproliferative effect) [11]: did not affect HREC proliferation

Compound: N-methylprotoporphyrin [NMPP]
- inhibition of HREC migration, active concentrations (HRECs [13]): single-digit micromolar concentrations
- proliferation of ARPE19 cells (ARPE19 cells [14]): did not block proliferation
- FECH activity inhibition (recombinant FECH [2]; 10 μM, positive control in the screen): completely inhibited
- IC50 (recombinant FECH [2]; [17]): 0.45 µM
- proliferation of iCEC2 cells [6]: antiproliferative
- GI50 [15]: 30 µM
- inhibition of HREC tube formation, active concentrations (HRECs [16]): single-digit micromolar concentrations
